Assays:
[1] = target: T1, hTRPML1-nLuc (Homo sapiens, UniProt Q9GZU1); assay: In-cell BRET competitive displacement of MRC087; type: binding
In short: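 hTRPML1-nLuc HEK293T cells (2 × 10^5/100 μl, 48 h post-transfection) in Opti-MEM received tracer at 2.0 μM final and serially diluted test compound (final DMSO 1%). After 2 h incubation, nLuc substrate plus inhibitor was added and emissions read at 460/610 nm. BRET was normalised to probe-only and no-probe wells and fitted for EC50, then converted to KdA by Cheng–Prusoff using tracer Kd. n = 3–4/concentration, three independent experiments.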

[2] = target: T1, hTRPML1-nLuc; assay: In-cell BRET kinetics of competitive binding; conditions: for koff: read-out: koff of unlabeled compound
In short: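 hTRPML1-nLuc HEK293T cells in Opti-MEM were given nLuc substrate plus inhibitor, shaken 5 min and read for a 1-min baseline. The reader then injected tracer (2.0 μM final) premixed with one of two concentrations of unlabeled compound, or DMSO vehicle; 60 μM reference antagonist defined nonspecific binding. Specific BRET versus time was fitted to the Motulsky–Mahan competitive kinetics model with tracer kon/koff obtained separately. n = 6/concentration, single experiment.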

[3] = test system: hTRPML1; conditions: ref [11], [12], cited from earlier work
[4] = target: T2, GCaMP6f-hTRPML1 (Homo sapiens, UniProt Q9GZU1); assay: GCaMP6f Ca2+ indicator channel activation assay; type: cell-based
T2 sequence (Q9GZU1 whole entry): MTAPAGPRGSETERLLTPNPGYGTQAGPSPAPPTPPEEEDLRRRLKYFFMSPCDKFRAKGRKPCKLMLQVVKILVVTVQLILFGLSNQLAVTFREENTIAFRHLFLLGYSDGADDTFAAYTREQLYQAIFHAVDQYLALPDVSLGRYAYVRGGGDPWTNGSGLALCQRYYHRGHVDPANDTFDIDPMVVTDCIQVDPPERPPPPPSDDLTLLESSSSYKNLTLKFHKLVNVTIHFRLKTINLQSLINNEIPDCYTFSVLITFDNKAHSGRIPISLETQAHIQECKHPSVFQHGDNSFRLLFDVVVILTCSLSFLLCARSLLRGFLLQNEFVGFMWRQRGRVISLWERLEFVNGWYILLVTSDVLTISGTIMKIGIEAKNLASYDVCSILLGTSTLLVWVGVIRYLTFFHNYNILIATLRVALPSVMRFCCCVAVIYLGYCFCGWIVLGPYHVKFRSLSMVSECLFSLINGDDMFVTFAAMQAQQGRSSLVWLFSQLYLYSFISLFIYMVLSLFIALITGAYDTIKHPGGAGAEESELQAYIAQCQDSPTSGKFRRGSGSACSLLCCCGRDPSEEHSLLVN
In short: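 HEK293T cells were transfected with GCaMP6f-hTRPML1 and seeded at 4 × 10^5 cells/100 μl in poly-D-lysine plates. After 24 h the medium was changed to phenol red-free DMEM, with a further 24 h growth. Plates were equilibrated 10 min at RT and 10 min at 25 °C, followed by a 1-min baseline read every 5 s. The 10× compound in Ca2+-free HEPES buffer was injected and reads continued 6 min (ex 480 ± 25, em 549–562 nm; final DMSO 0.5%). Baseline-normalised AUC was scaled to DMSO (0%) and reference agonist (100%), and EC50 was taken from a nonlinear fit. n = 6/concentration, three independent experiments.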

[5] = target: T2, GCaMP6f-hTRPML1; assay: GCaMP6f Ca2+ indicator channel assay; type: cell-based
In short: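 GCaMP6f-hTRPML1-transfected HEK293T cells were preincubated 10 min at RT with test compound. After a 1-min baseline (reads every 5 s), reference agonist was injected at 25 μM final and fluorescence recorded a further 6 min (ex 480 ± 25, em 549–562 nm; 0.5% DMSO). Compounds were diluted in nominally Ca2+-free HEPES-buffered solution. Baseline-normalised AUC was scaled to DMSO and agonist controls, and IC50 was derived by nonlinear fit. n = 6/concentration, two independent experiments.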

T1 sequence (Q9GZU1 whole entry): as above

Row | Kd [1] | Kd [2] | residence time [2] | koff [2] | EC50 [4] | IC50 [5] | kon ([2]; read-out: kon of unlabeled compound) | Compound | EC50 ([3]; read-out: EC50 in previous studies) | IC50 ([3]; read-out: IC50 in previous studies)
1 | 19.8 ± 1.8 µM | 37.3 µM | 1.5 min | 0.0108 s⁻¹ | 13 ± 3.1 µM |  |  | CC1CC(C)(C)N(C(=O)CN2C(=O)c3ccccc3C2=O)c2ccccc21 (stereo not shown) [compound 1, 2-(2-oxo-2-(2,2,4-trimethyl-3,4-dihydroquinolin-1(2H)-yl)ethyl)isoindoline-1,3-dione] | 9.7 µM | 
2 | 2.8 ± 1.2 µM | 1 µM | 1.5 min | 0.0112 s⁻¹ |  | 2.8 ± 0.2 µM | 10700 M⁻¹ s⁻¹ | COc1ccccc1N1CCN(c2ccccc2NS(=O)(=O)c2ccccc2)CC1 [compound 8, N-(2-(4-(2-methoxyphenyl)piperazin-1-yl)phenyl)benzenesulfonamide] |  | 1.8 µM

From paper PMC10267526 (The Journal of Biological Chemistry, 2023)
